From ChEMBL document CHEMBL1123886 (J Med Chem, 1987)
The source made the active and inactive calls. The rule behind the calls is not given here.

Experiments:
[1] = Lipophilicity (Rm).; format: physicochemical
P388 [2] = test: Percent increase in life span of the drug-treated tumor-bearing animals vs nontreated tumor-bearing controls with P388 leukemia cells.; format: functional, Mus musculus
Method in brief: (§1)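 Groups of 6. Optimal dose is in mg/kg per day. ILSmax is the % lifespan increase over untreated tumor-bearing controls at the optimal dose; above 20% counted significant. Cures are 50-day survivors.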

[3] = test system: Lewis lung carcinoma cell line; test: Percent increase in life span, of the drug-treated tumor-bearing animals vs nontreated tumor-bearing controls with LL (Lewis lung carcinoma model) cells.; format: functional, Mus musculus
Method in brief: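 Groups of 6. Optimal dose is in mg/kg per day. ILSmax is the % lifespan increase over untreated tumor-bearing controls at the optimal dose; above 40% counted significant. Cures are 60-day survivors.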

[4] = test system: Lewis lung carcinoma cell line; test: Optimal dose to inhibit the LL (Lewis lung carcinoma model) cells in vivo after intraperitoneal administration.; format: functional, Mus musculus; parameters: unit: mg/kg/day
Method in brief: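 Mice were inoculated iv with 10^6 Lewis lung carcinoma cells. OD is the optimal dose in mg/kg per day. Lifespan increase above 40% is significant, and long-term survival was scored at 60 days.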

P388/ADR [5] = test: Percent increase in life span, of the drug-treated tumor-bearing animals vs nontreated tumor-bearing controls with P388/ADR cells.; format: functional, Mus musculus; method in brief: as §1
P388 [6] = test: Optimal dose required to inhibit the P388 intraperitoneal administration.; format: functional, Mus musculus; parameters: unit: mg/kg/day
P388/ADR [7] = test: Optimal dose required to inhibit the P388/ADR cells in vivo after intraperitoneal administration.; format: functional, Mus musculus; parameters: unit: mg/kg/day
HCT-8 = test: Ability to inhibit the growth of human colon tumor HCT-8 cells in vitro.; format: functional, cell-based
Method in brief: (§2)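 Cultured leukemia L1210 or human colon tumor HCT-8 cells were exposed to drug for 40 h.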

poly[d(A-T)] = test: Binding constant for poly[d(A-T)] by ethidium bromide displacement
L1210 = test: Ability to inhibit the growth of leukemia L1210 cells in vitro.; format: functional, cell-based; settings: Mus musculus; method in brief: as §2
Mus musculus = species on record: Mus musculus; test: Percent increase in life span of the drug treated tumor bearing animals vs nontreated tumor bearing controls was determined against P388/ADR cells;NA= not active; format: functional, organism-based
Method in brief: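 Mice were inoculated ip with 10^6 P388 or ADR/P388 cells. OD is the optimal dose in mg/kg per day. ILSmax is the % lifespan increase over untreated tumor-bearing controls at the OD; above 20% is significant. Long-term survival was scored at 50 days.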

[8] = The compound was evaluated for its acid dissociation constant; format: ADME

Row | SMILES | Rm [1] | ILS max (P388 [2]) | ILS max [3] | OD [4] | ILS max (P388/ADR [5]) | OD (P388 [6]) | OD (P388/ADR [7]) | IC50 (HCT-8) [µM] | Log K (poly[d(A-T)]) | IC50 (L1210) [µM] | ILS max (Mus musculus) | pKa [8]
1 | CNc1cc(NC(=O)OC)ccc1Nc1c2ccccc2nc2cc(Br)ccc12 | 0.7 | 101 | 86 | 45 | 29 | 45 | 45 | 0.8 | 6.87 | 0.341 |  | 
2 | CNc1cc(NC(=O)OC)ccc1Nc1c2ccc(Br)cc2nc2c(OC)cccc12 | 0.55 | 98 | 31 | 100 | 20 | 65 | 65 |  | 6.43 | 0.36 |  | 
3 | CNc1cc(NC(=O)OC)ccc1Nc1c2ccccc2nc2c(F)cccc12 | 0.37 | 103 | 77 | 65 | 43 | 65 | 100 | 2.8 | 5.82 | 1.4 |  | 
4 | CNc1cc(NC(=O)OC)ccc1Nc1c2ccc(Cl)cc2nc2c(C)cccc12 | 0.67 | 173 | 143 | 45 | 79 | 45 | 45 | 0.33 | 7.52 | 0.185 |  | 
5 | CNc1cc(NC(=O)OC)ccc1Nc1c2ccc(C)cc2nc2c(OC)cccc12 | 0.61 | 128 | 107 | 65 | 57 | 45 | 45 |  | 7.34 | 0.011 |  | 
6 | CNc1cc(NC(=O)OC)ccc1Nc1c2ccc(Cl)cc2nc2c(OC)cccc12 | 0.54 | 177 | 133 | 65 | 73 | 100 | 100 | 1.1 | 6.93 | 0.66 |  | 
7 | CNc1cc(NC(=O)OC)ccc1Nc1c2ccccc2nc2c(OC)cccc12 | 0.41 | 98 | 167 | 30 | 35 | 30 | 30 | 0.63 | 6.57 | 0.54 |  | 
8 | CNc1cc(NC(=O)OC)ccc1Nc1c2ccccc2nc2cc(I)ccc12 | 0.65 | 92 | 68 | 65 |  | 45 | 100 | 0.35 | 6.12 | 0.11 | inactive | 
9 | CNc1cc(NS(C)(=O)=O)ccc1Nc1c2ccccc2nc2ccccc12 | 0.17 |  |  |  |  |  | 13.3 |  |  |  | inactive | 
10 | COc1cc(NC(C)=O)ccc1Nc1c2ccccc2nc2ccccc12 | 0.3 | 50 |  |  |  | 13.3 | 8.9 |  | 6.1 |  | inactive | 7.79
11 | CNc1cc(NC(=O)OC)ccc1Nc1c2ccc(Br)cc2nc2c(C)cccc12 | 0.69 | 286 | 82 | 30 | 42 | 45 | 45 | 0.23 | 7.52 | 0.18 |  | 
12 | CNc1cc(NC(=O)OC)ccc1Nc1c2ccc(C)cc2nc2c(C)cccc12 | 0.51 | 181 | 171 | 20 | 33 | 20 | 13.3 | 0.08 | 6.95 | 0.044 |  | 
13 | CNC(=O)c1cccc2c(Nc3ccc(NC(=O)OC)cc3NC)c3cccc(C)c3nc12 | 0.5 | 99 | 84 | 30 | 35 | 20 | 30 | 1.85 | 7.12 | 1.2 |  | 
14 | CN(C)c1cc(NS(C)(=O)=O)ccc1Nc1c2ccccc2nc2ccccc12 | 0.41 |  |  |  | 41 | 166 | 100 |  |  |  |  | 
15 | COC(=O)Nc1ccc(Nc2c3ccccc3nc3ccccc23)c(N(C)C)c1 | 0.56 | 20 |  |  |  | 45 | 30 |  | 5.88 |  | inactive | 7.85
